Data from ChEMBL document CHEMBL1130289, “Polyanion inhibitors of human immunodeficiency virus and other viruses. 5. Telomerized anionic surfactants derived from amino acids” (J Med Chem, 1997).

Columns and labels:
[1] = tested on: Human immunodeficiency virus 2; experiment: Concentration required to inhibit HIV-2 induced cytopathicity in MT-4 cells by 50%; assay type: functional, organism-based; details: Human immunodeficiency virus 2, MT4
Method in brief: (§1)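 MT-4 cells were infected with HIV-1 (strain HTLV-IIIB/LAI) or HIV-2 (strain LAV-2 ROD) and exposed to compound. IC50 is the concentration that inhibited HIV-induced cytopathicity by 50%. Values are means of two separate experiments.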

[2] = tested on: Human immunodeficiency virus 1; experiment: Concentration required to inhibit by 50% syncytium formation between MOLT-4 cells and HIV-1(IIIB); assay type: functional, organism-based; details: Human immunodeficiency virus 1, MOLT-4
Method in brief: (§2)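 Uninfected MOLT-4 cells were co-cultured with HUT-78 cells chronically infected with HIV-1 (IIIB) or HIV-2 (ROD), in the presence of compound. The end point was syncytium formation, and IC50 is the concentration giving 50% inhibition. Values are means of two separate experiments.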

E6SM = experiment: Minimum cytotoxic concentration required to cause a microscopically detectable alteration of normal cell morphology in E6SM cells; assay type: functional, Homo sapiens
Method in brief: (§3)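 Uninfected E6SM, HeLa or Vero cells were exposed to compound and examined by microscopy. MCC is the lowest concentration causing a detectable alteration of normal cell morphology.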

Junin virus = experiment: Concentration required to inhibit Junin induced cytopathicity in Vero cells by 50%; assay type: functional, organism-based; details: Mammarenavirus juninense
Vero = experiment: Minimum cytotoxic concentration required to cause a microscopically detectable alteration of normal cell morphology in Vero cells; assay type: functional, Chlorocebus sabaeus; method in brief: as §3
[3] = tested on: Mammalian orthoreovirus 1; experiment: Concentration required to inhibit reovirus-1 induced cytopathicity in Vero cells by 50%; assay type: functional, organism-based; details: Mammalian orthoreovirus 1, Vero
Method in brief: (§4)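 Virus was added to the cell monolayers in the presence of compound. Incubation continued until the viral cytopathic effect was scored. IC50 is the concentration that reduced virus-induced cytopathicity by 50%.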

Sindbis virus = experiment: Concentration required to inhibit Sindbis induced cytopathicity in Vero cells by 50%; assay type: functional, organism-based; method in brief: as §4
HEL = experiment: Minimum cytotoxic concentration required to cause a microscopically detectable alteration of normal cell morphology in HEL cells; assay type: functional, Homo sapiens
Vaccinia virus = experiment: Concentration required to inhibit Vaccinia induced cytopathicity in E6SM cells by 50%; assay type: functional, organism-based; details: Orthopoxvirus vaccinia
Human respirovirus 3 = experiment: Concentration required to inhibit parainfluenza-3 induced cytopathicity in Vero cells by 50%; assay type: functional, organism-based; details: Human respirovirus 3, Vero; method in brief: as §4
Human alphaherpesvirus 1 [4] = experiment: Concentration required to inhibit HSV-1 TK-(B2006) induced cytopathicity in E6SM cells by 50%; details: Human alphaherpesvirus 1, E6SM
Human betaherpesvirus 5 [5] = experiment: Concentration required to inhibit HCMV(Davis) induced cytopathicity in HEL cells by 50%; assay type: functional, organism-based; details: Human betaherpesvirus 5, HEL; method in brief: as §4
[6] = tested on: Vesicular stomatitis virus; experiment: Concentration required to inhibit vesicular stomatitis induced cytopathicity in E6SM cells by 50%; assay type: functional, organism-based
[7] = tested on: Human immunodeficiency virus 1; experiment: Inhibitory concentration required to inhibit HIV-induced cytopathicity in CEM-4 cells by 50% based in the MTT assay; Not active; assay type: functional, organism-based
Coxsackievirus = experiment: Concentration required to inhibit Coxsackie induced cytopathicity in HeLa cells by 50%; assay type: functional, organism-based; method in brief: as §4
HeLa = experiment: Minimum cytotoxic concentration required to cause a microscopically detectable alteration of normal cell morphology in HeLa cells; assay type: functional, Homo sapiens; method in brief: as §3
CEM-4 = experiment: Cytotoxic concentration required to reduce the viability of uninfected cells by 50% after 5 days of incubation in the presence on CEM-4 cells.; assay type: functional; details: Homo sapiens, CEM-4, 120 h
Method in brief: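 Uninfected CEM-4 cells were incubated with compound for 5 days. CC50 is the concentration that reduced viability by 50%. Values average at least two separate experiments.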

[8] = tested on: Human immunodeficiency virus 2; experiment: Concentration required to inhibit by 50% syncytium formation between MOLT-4 cells and HIV-2 (ROD) infected HUT-78 cells; assay type: functional, organism-based; details: Human immunodeficiency virus 2, MOLT-4; method in brief: as §2
Human alphaherpesvirus 1 [9] = experiment: Concentration required to inhibit HSV-1(KOS) induced cytopathicity in E6SM cells by 50%; details: Human alphaherpesvirus 1, E6SM
Human alphaherpesvirus 2 = experiment: Concentration required to inhibit HSV-2(G) induced cytopathicity in E6SM cells by 50%; details: Human alphaherpesvirus 2, E6SM
Human betaherpesvirus 5 [10] = experiment: Concentration required to inhibit HCMV(AD169) induced cytopathicity in HEL cells by 50%; assay type: functional, organism-based; details: Human betaherpesvirus 5, HEL; method in brief: as §4
Semliki Forest virus = experiment: Concentration required to inhibit forest induced cytopathicity in Vero cells by 50%; assay type: functional, organism-based; method in brief: as §4
Tacaribe virus = experiment: Concentration required to inhibit Tacaribe induced cytopathicity in Vero cells by 50%; assay type: functional, cell-based; details: Mammarenavirus tacaribeense
MT4 = experiment: Concentration required to reduce the viability of mock-infected MT-4 cells by 50%; assay type: functional; details: Homo sapiens
Method in brief: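 Mock-infected MT-4 cells were exposed to compound. CC50 is the concentration that reduced cell viability by 50%. Values are means of two separate experiments.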

Poliovirus 1 = experiment: Concentration required to inhibit Polio-1 induced cytopathicity in HeLa cells by 50%; assay type: functional, organism-based; details: Enterovirus C
[11] = tested on: Human immunodeficiency virus 1; experiment: Concentration required to inhibit HIV-1 induced cytopathicity in MT-4 cells by 50%; assay type: functional, organism-based; details: Human immunodeficiency virus 1, MT4; method in brief: as §1
[12] = tested on: Human immunodeficiency virus 1; experiment: Inhibitory concentration required to inhibit HIV-induced cytopathicity in CEM-4 cells by 50% based in the MTT assay; assay type: functional, organism-based; details: Human immunodeficiency virus 1, CEM-4

| Structure (SMILES) | IC50 [1] [µg/mL] | IC50 [2] [µg/mL] | MMC (E6SM) [µg/mL] | IC50 (Junin virus) [µg/mL] | MMC (Vero) [µg/mL] | IC50 [3] [µg/mL] | IC50 (Sindbis virus) [µg/mL] | MMC (HEL) [µg/mL] | IC50 (Vaccinia virus) [µg/mL] | IC50 (Human respirovirus 3) [µg/mL] | IC50 (Human alphaherpesvirus 1 [4]) [µg/mL] | IC50 (Human betaherpesvirus 5 [5]) [µg/mL] | IC50 [6] [µg/mL] | IC50 (Coxsackievirus) [µg/mL] | MMC (HeLa) [µg/mL] | CC50 (CEM-4) [µg/mL] | IC50 [8] [µg/mL] | IC50 (Human alphaherpesvirus 1 [9]) [µg/mL] | IC50 (Human alphaherpesvirus 2) [µg/mL] | IC50 (Human betaherpesvirus 5 [10]) [µg/mL] | other results |
| --- | --- | --- | --- | --- | --- | --- | --- | --- | --- | --- | --- | --- | --- | --- | --- | --- | --- | --- | --- | --- | --- |
| CCCCCCCCCCCCSCCCCCCCCCCCCC(=O)NCCCCCCCCCCC(=O)NCCC(=O)[O-].[Na+] | 12 | 10 | >200 | 43 | >200 | > 200 | > 200 | >50 | > 200 | > 200 | 20 | 20 | > 200 | > 200 | >200 | 42 | 10 | 20 | 20 | 25 | IC50 [7]: Not Active; IC50 (Semliki Forest virus): > 200 µg/mL; IC50 (Tacaribe virus): 50 µg/mL; CC50 (MT4): > 250 µg/mL; IC50 (Poliovirus 1): > 200 µg/mL; IC50 [11]: 3 µg/mL |
| CCCCCCCCCCCCSCCCCCCCCCCCCCCCCCCCCCCCCCCCCCCCCCCCCCCCCCCCCCCCCCCC(=O)N(CC)CCCCCCCCCCC(=O)NC(CCC(=O)[O-])C(=O)O.[Na+] (stereo not given) | 7 | 6 | 100 | > 50 | >40 | > 10 | > 10 | >50 | > 40 | > 10 | 40 | 5 | > 40 | > 200 | >200 | > 300 | 30 | 20 | > 40 | 10 | IC50 [12]: 1 µg/mL; IC50 (Semliki Forest virus): > 10 µg/mL; IC50 (Tacaribe virus): > 50 µg/mL; CC50 (MT4): > 250 µg/mL; IC50 (Poliovirus 1): > 200 µg/mL; IC50 [11]: 0.1 µg/mL |
| CCCCCCCCCCCCSCCCCCCCCCCCCCCCCCCCCCCCCCCCCCCCCC(=O)N(CC)CCCCCCCCCCC(=O)[O-].[Na+] | > 29 | 30 | 100 | 20 | >200 | > 200 | > 200 | >50 | > 40 | > 200 | > 200 | 9 | > 40 | > 200 | >200 | 27 | 50 | > 40 | 20 | 9 | IC50 [12]: > 11 µg/mL; IC50 (Semliki Forest virus): > 200 µg/mL; IC50 (Tacaribe virus): > 20 µg/mL; CC50 (MT4): 30 µg/mL; IC50 (Poliovirus 1): > 200 µg/mL; IC50 [11]: > 16 µg/mL |
| CCCCCCCCCCCCSCCCCCCCCCCCCCCCCCCCCCCCCCCCCCCCCCCCCCCCCC(=O)NCCCCCCCCCCC(=O)[O-].[Na+] | 1.3 | 30 | 200 | > 50 | >200 | > 200 | > 200 | >50 | > 100 | > 200 | > 100 | 15 | > 100 | > 200 | >200 | > 50 | 50 | > 100 | 20 | 40 | IC50 [7]: Not Active; IC50 (Semliki Forest virus): > 200 µg/mL; IC50 (Tacaribe virus): > 50 µg/mL; CC50 (MT4): > 250 µg/mL; IC50 (Poliovirus 1): > 200 µg/mL; IC50 [11]: 5 µg/mL |
| CCCCCCCCCCCCSCCCCC(=O)NCCCCCCCCCCC(=O)NCCC(=O)[O-].[Na+] | 27 | 30 | 400 | 50 | >200 | > 200 | > 200 | >50 | > 200 | > 200 | 70 | 23 | > 200 | > 200 | >200 | > 300 | 6 | 40 | 20 | 30 | IC50 [7]: Not Active; IC50 (Semliki Forest virus): > 200 µg/mL; IC50 (Tacaribe virus): 43 µg/mL; CC50 (MT4): > 250 µg/mL; IC50 (Poliovirus 1): > 200 µg/mL; IC50 [11]: 6 µg/mL |
